Source: ChEMBL document CHEMBL4014310, “Selective IKur Inhibitors for the Potential Treatment of Atrial Fibrillation: Optimization of the Phenyl Quinazoline Series Leading to Clinical Candidate 5-[5-Phenyl-4-(pyridin-2-ylmethylamino)quinazolin-2-yl]pyridine-3-sulfonamide” (J Med Chem, 2017)
Activity calls are given as the source filed them. The rule behind the calls is not given here.

Columns and labels:
Oryctolagus cuniculus [1] = experiment: Antiatrial fibrillation activity in methoxamine-sensitised rabbit assessed as plasma concentration required to show 10% increase in atrial effective refractory period at 0.17 mg/kg, iv administered as 30 mins infusion; format: functional, organism-based
How it was run: (§1)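 Rabbit, iv infusion of compound in DMF (0.17 mg/mL) with a 0.17 mg/kg maintenance dose. AERP was normalized to DMF vehicle, with time counted from the start of the maintenance infusion. Tissues were collected after 30 min. n = 3 rabbits; means ± standard error.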

Oryctolagus cuniculus [2] = experiment: Antiatrial fibrillation activity in methoxamine-sensitised rabbit assessed as plasma concentration required to show increase in atrial effective refractory period at 0.17 mg/kg, iv measured 15 mins post infusion; format: functional, organism-based; how it was run: as §1
[3] = Clearance in dog at 0.1 mg/kg, iv or 1 mg/kg, po; format: ADME, organism-based, Canis lupus familiaris; conditions: in vivo
How it was run: (§2)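 Single-dose PK study in mouse and rat (2 mg/kg iv, 5 mg/kg po), cynomolgus monkey (1 mg/kg iv and po) and dog (0.1 mg/kg iv, 1 mg/kg po). Dosing vehicle was 1:4:5 EtOH/propylene glycol/PEG400. Clearance, Vss, half-life, Cmax, Tmax, AUC (μM h) and oral %F were derived from plasma levels.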

[4] = Clearance in mouse at 2 mg/kg, iv or 5 mg/kg, po; format: ADME, organism-based; conditions: in vivo; how it was run: as §2
[5] = Oral bioavailability in mouse at 5 mg/kg; format: ADME, organism-based; conditions: in vivo
How it was run: (§3)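 Single-dose PK in mouse and rat (2 mg/kg iv, 5 mg/kg po), cynomolgus monkey (1 mg/kg iv and po) and dog (0.1 mg/kg iv, 1 mg/kg po). Dosing vehicle was 1:4:5 EtOH/propylene glycol/PEG400. Parameters reported: clearance, Vss, half-life, Cmax, Tmax, AUC and oral bioavailability.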

[6] = Tmax in mouse at 2 mg/kg, iv or 5 mg/kg, po; format: ADME, organism-based; conditions: in vivo; how it was run: as §3
[7] = Volume of distribution at steady state in mouse at 2 mg/kg, iv or 5 mg/kg, po; format: ADME, organism-based; conditions: in vivo, read-out: Vdss; how it was run: as §3
Oryctolagus cuniculus [8] = experiment: Antiatrial fibrillation activity in methoxamine-sensitised rabbit assessed as increase in atrial effective refractory period at 3 mg/kg, iv administered as 10 mins infusion relative to control; format: functional
How it was run: (§4)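 Rabbit, iv dosing at 1 or 3 mg/kg. AERP was measured at 10, 20 and 30 min time points as % prolongation, and plasma compound concentration was measured at the same time points and correlated with the AERP change.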

Oryctolagus cuniculus [9] = experiment: Antiatrial fibrillation activity in methoxamine-sensitised rabbit assessed as increase in atrial effective refractory period at 3 mg/kg, iv administered as 20 mins infusion relative to control; format: functional; how it was run: as §4
[10] = Half life in mouse at 2 mg/kg, iv or 5 mg/kg, po; format: ADME, organism-based; conditions: in vivo; how it was run: as §2
[11] = Protein binding in human plasma; format: ADME, cell-free; conditions: read-out: PPB
[12] = Tmax in cynomolgus monkey at 1 mg/kg, iv or 1 mg/kg, po; format: ADME, organism-based, Macaca fascicularis; conditions: in vivo; how it was run: as §3
Oryctolagus cuniculus [13] = experiment: Antiatrial fibrillation activity in methoxamine-sensitised rabbit assessed as increase in atrial effective refractory period at 0.17 mg/kg, iv measured 30 mins post infusion relative to control; format: functional; how it was run: as §1
[14] = Oral bioavailability in cynomolgus monkey at 1 mg/kg using crystalline form; format: ADME, organism-based, Macaca fascicularis; conditions: in vivo
How it was run: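 Oral %F in cynomolgus monkey at 1 mg/kg po, with the compound given as a micronized crystalline suspension rather than the solution vehicle (iv reference dose 1 mg/kg).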

Canis familiaris [15] = experiment: Effect on QTc interval in pacing-induced mongrel dog heart failure model at 0.1 to 0.3 mg/kg, po; format: organism-based, Canis lupus familiaris; conditions: in vivo
How it was run: (§5)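 Simultaneous atrio-ventricular pacing dog model of atrial arrhythmia. Compound was given orally at 0.1 or 0.3 mg/kg in 10% EtOH/40% propylene glycol/50% PEG 400. AF inducibility was scored as mean number of AF inductions and total AF duration, with QTc monitored and plasma concentration measured. n = 7 control, 5 (0.1 mg/kg) and 6 (0.3 mg/kg) dogs.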

[16] = Oral bioavailability in cynomolgus monkey at 1 mg/kg; format: ADME, organism-based, Macaca fascicularis; conditions: in vivo; how it was run: as §2
[17] = Oral bioavailability in rat at 5 mg/kg using crystalline form; format: ADME, organism-based; conditions: in vivo
[18] = Half life in dog at 0.1 mg/kg, iv or 1 mg/kg, po; format: ADME, organism-based, Canis lupus familiaris; conditions: in vivo; how it was run: as §2
Oryctolagus cuniculus [19] = experiment: Antiatrial fibrillation activity in methoxamine-sensitised rabbit assessed as plasma concentration required to show increase in atrial effective refractory period at 0.17 mg/kg, iv administered as 1 min infusion; format: functional, organism-based; how it was run: as §1
[20] = Cmax in dog at 0.1 mg/kg, iv or 1 mg/kg, po; format: ADME, organism-based, Canis lupus familiaris; conditions: in vivo; how it was run: as §2
[21] = Oral bioavailability in dog at 1 mg/kg; format: ADME, organism-based, Canis lupus familiaris; conditions: in vivo; how it was run: as §3
Rhesus monkey = experiment: Drug absorption in monkey famotidine model at 10 mg/kg; format: ADME, organism-based, Macaca mulatta; conditions: in vivo
Canis familiaris [22] = experiment: Antiarrhythmic activity in mongrel dog heart failure model assessed as reduction in mean number of pacing-induced atrial fibrillation at 0.1 to 0.3 mg/kg, po; format: functional, organism-based; conditions: Canis lupus familiaris; how it was run: as §5
[23] = Cmax in mouse at 2 mg/kg, iv or 5 mg/kg, po; format: ADME, organism-based; conditions: in vivo; how it was run: as §2
Oryctolagus cuniculus [24] = experiment: Antiatrial fibrillation activity in methoxamine-sensitised rabbit assessed as increase in atrial effective refractory period at 0.17 mg/kg, iv measured 15 mins post infusion relative to control; format: functional; how it was run: as §1
[25] = Inhibition of IKs (unknown origin); parameters: species or system Homo sapiens
[26] = Plasma concentration in methoxamine-sensitised rabbit at 3 mg/kg, iv administered as 10 mins infusion; format: ADME, organism-based, Oryctolagus cuniculus
[27] = AUC in cynomolgus monkey at 1 mg/kg, iv or 1 mg/kg, po; format: ADME, organism-based, Macaca fascicularis; conditions: in vivo; how it was run: as §2

clearance [3]: 0.05 mL/min/kg | clearance [4]: 10.6 mL/min/kg | bioavailability [5]: 100% | Tmax [6]: 0.5 h | Vd [7]: 1.8 L/kg | half-life [10]: 2 h | fraction unbound [11]: < 0.01 | Tmax [12]: 4.9 h | bioavailability [14]: 54% | bioavailability [16]: 100% | bioavailability [17]: 35% | half-life [18]: 51 h | Cmax [20]: 7.8 µM | bioavailability [21]: 64% | Drug absorption (Rhesus monkey): Active | Cmax [23]: 4 µM | IC50 [25]: > 10 µM | AUC [27]: 11 µM·h
Structure (SMILES): NS(=O)(=O)c1cncc(-c2nc(NCc3ccccn3)c3c(-c4ccccc4)cccc3n2)c1 [BMS-919373]
Cp (Oryctolagus cuniculus [1]): 0.15 µM | Cp (Oryctolagus cuniculus [2]): 0.1 µM | Activity (Oryctolagus cuniculus [8]): 10.8% | Activity (Oryctolagus cuniculus [9]): 16.2% | Activity (Oryctolagus cuniculus [13]): 11.4% | Activity (Canis familiaris [15]): Non-Toxic | Cp (Oryctolagus cuniculus [19]): 0.42 µM | Activity (Canis familiaris [22]): Active | Activity (Oryctolagus cuniculus [24]): 9.5% | concentration at 10 min [26]: 2.3 µM
